# Published values collected from several papers.
# LATS1: Serine/threonine-protein kinase LATS1 (LATS1, Homo sapiens, UniProt O95835)
# SLC18A2: Synaptic vesicular amine transporter (SLC18A2, Homo sapiens, UniProt Q05940)
# CA1: Carbonic anhydrase 1 (CA1, Homo sapiens, UniProt P00915)
# ERBB2: Receptor tyrosine-protein kinase erbB-2 (ERBB2, Homo sapiens, UniProt P04626)
# gag-pol reverse transcriptase: Gag-Pol polyprotein, reverse transcriptase (gag-pol, Human immunodeficiency virus 1, UniProt P03366)
Structure (SMILES),target,assay,test system,setting,IC50 [nM]
Nc1nc2c(ncn2COCCO)c(=O)[nH]1,"Carbonic anhydrase 2 (CA2, Homo sapiens, UniProt P00918)","enzyme activity, inhibitor, absorbance",,pH 7.4,13800
NC(=O)N1c2ccccc2C=Cc2ccccc21,"Sodium channel protein type 2 subunit alpha (SCN2A, Homo sapiens, UniProt Q99250)","ion current, inhibitor, patch clamp",,,> 300000
Cc1cc(-c2ccnc3[nH]cc(F)c23)cc(F)c1[C@@]1(O)[C@H](C)CN(C2COC2)C[C@@H]1C,LATS1,"enzyme activity, inhibitor, radiometric",,,5.9
COc1cc2c(N)nc(N3CCN(C(=O)OCC(C)(C)O)CC3)nc2c(OC)c1OC,SLC18A2,"transporter uptake, inhibitor",,,22
CC(C)(C(=O)O)c1ccc(C(O)CCCN2CCC(C(O)(c3ccccc3)c3ccccc3)CC2)cc1 (stereo not shown),CA1,"enzyme activity, inhibitor, absorbance",,pH 7.4,19300
Cc1cc2c(cc1C)N[C@H](c1ccccc1)[C@@H](O)C(=O)N2,ERBB2,"enzyme activity, inhibitor, ELISA",,,23
Cc1cnc(Nc2ccc(OCCN3CCCC3)cc2)nc1Nc1cccc(S(=O)(=O)NC(C)(C)C)c1,SLC18A2,"transporter uptake, inhibitor, radiometric",,cell membranes,418
CC1=C(/C=C/C(C)=C/C=C/C(C)=C\C(=O)O)C(C)(C)CCC1,CA1,"enzyme activity, inhibitor, absorbance",,pH 7.4,8470
CCOC(=O)c1c(NCCC(C)C)c2c([nH]c1=O)CCC2,gag-pol reverse transcriptase,"enzyme activity, inhibitor",,,88700
CCc1nn(CCCN2CCN(c3cccc(Cl)c3)CC2)c(=O)n1CCOc1ccccc1,SLC18A2,"transporter uptake, inhibitor",,,667
Cn1cnc([N+](=O)[O-])c1Sc1ncnc2nc[nH]c12,CA1,"enzyme activity, inhibitor, absorbance",,pH 7.4,18400
CC(C)(C)NC(=O)C1CCN(Cc2cccc(/N=N/c3ccccc3F)c2)CC1,"Atypical chemokine receptor 3 (ACKR3, Homo sapiens, UniProt P25106)","ligand displacement, BRET",,,1260
COc1cc2ncnc(Nc3ccc(F)c(Cl)c3)c2cc1NC(=O)/C=C/CN1CCCCC1,SLC18A2,"transporter uptake, inhibitor, radiometric",,cell membranes,433
CNC(=O)c1ccccc1Nc1nc(Nc2ccc(N3CCNCC3)cc2)ncc1Cl,LATS1,"target engagement in cells, BRET",,,301
C/C=C/CNc1c2c([nH]c(=O)c1C(=O)OCC)CCC2,gag-pol reverse transcriptase,"enzyme activity, inhibitor",,,> 100000
O=C(Nc1c[nH]nc1-c1nc2cc(CN3CCOCC3)ccc2[nH]1)NC1CC1,LATS1,"enzyme activity, inhibitor, radiometric",,,73
Cc1ccc(OCC(=O)N[C@@H](Cc2c[nH]c3ccccc23)C(=O)OC(C)C)cc1,"Cytochrome P450 2C19 (CYP2C19, Homo sapiens, UniProt P33261)","enzyme activity, inhibitor","human, liver microsomes",30 min,31500
OC1(c2ccc(-c3ccnc4[nH]cc(F)c34)cc2)CCNCC1,LATS1,"enzyme activity, inhibitor, radiometric",,,2.9
O=C1Cc2cc(CCN3CCN(c4nsc5ccccc45)CC3)c(Cl)cc2N1,SLC18A2,"transporter uptake, inhibitor, radiometric",,cell membranes,15
COc1c(Cl)cccc1Nc1c(-c2ccncc2OC[C@@H]2COCCO2)[nH]c2c1C(=O)NCC2,ERBB2,"enzyme activity, inhibitor, TR-FRET",,,< 0.5
CCOC(=O)N1CCC(=C2c3ccc(Cl)cc3CCc3cccnc32)CC1,CA1,"enzyme activity, inhibitor, absorbance",,pH 7.4,11900
c1cc(-c2ccc(C3CCNCC3)cc2)c2cc[nH]c2n1,LATS1,"target engagement in cells, BRET",,,> 50000
